A short description of data set [1]: Induction of apoptosis in human RC-58T/h/SA#4 cells assessed as p53 expression at 20 uM after 24 hrs by immunoblotting analysis relative to untreated control. The format is functional. The method in brief: (§1)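 RC-58T/h/SA#4 cells seeded at 5 × 10^4 cells/mL and cultured 24 h, then given compound across a concentration series or at fixed dose over a time course. Lysates were quantified by BCA. 10 μg protein/lane run on 12% SDS-PAGE and transferred to nitrocellulose. Blots probed for p53, CHOP and β-actin with HRP secondary and ECL.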
(In general: A western blot detects proteins with antibodies after separation by electrophoresis.)

The nature of data set [2]: Induction of apoptosis in human RC-58T/h/SA#4 cells assessed as DR5 expression at 10 uM after 24 hrs by immunoblotting analysis relative to untreated control. Type of data set: functional.
The nature of data set [3]: Sensitization of TRAIL-induced apoptosis in human RC-58T/h/SA#4 cells assessed as cytochrome C level in cytosol at 20 uM after 24 hrs by immunoblotting analysis relative to untreated control. The format is functional. The method in brief:
(§2)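 Cells given 20 μM compound and/or 100 ng/mL TRAIL for 24 h. Mitochondrial and cytosolic fractions prepared with a mitochondria isolation kit. Fractions resolved by 12% SDS-PAGE at 10 μg/lane and immunoblotted with anti-cytochrome c or anti-AIF overnight at 4 °C, then HRP secondary and ECL detection.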

Data set [4] is described as follows: Induction of apoptosis in human RC-58T/h/SA#4 cells assessed as procaspase-8 activation at 20 uM after 24 hrs by immunoblotting analysis relative to untreated control. Type of data set: functional. The method in brief: (§3)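 Cells seeded at 5 × 10^4 cells/mL and cultured 24 h, then given 20 μM compound and/or 100 ng/mL TRAIL for 24 h. Whole-cell lysate made in Tris/NaCl/EDTA/NaF/pyrophosphate/PMSF/aprotinin buffer, 30 min on ice, protein measured by BCA. 12% SDS-PAGE at 10 μg/lane, nitrocellulose blot, primary antibodies (caspase-3, -8, -9, Bax, Bcl-2, PARP) overnight at 4 °C, HRP secondary, ECL.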

Data set [5] is described as follows: Induction of apoptosis in human RC-58T/h/SA#4 cells assessed as DR4 expression at 10 uM after 24 hrs by immunoblotting analysis relative to untreated control. Type of data set: functional.
The nature of data set [6]: Induction of apoptosis in human RC-58T/h/SA#4 cells assessed as p53 expression at 10 uM after 24 hrs by immunoblotting analysis relative to untreated control. The format is functional. The gist of the method:
as §1

The nature of data set [7]: Sensitization of TRAIL-induced apoptosis in human RC-58T/h/SA#4 cells assessed as accumulation at Sub-G1 phase at 20 uM after 24 hrs by annexin-V/propidium iodide staining-based flow cytometry (reference value: 4.8%). Type of data set: functional. In general terms: Flow cytometry measures light scatter and fluorescence of single cells or particles in a stream.
Data set [8] in a line: Induction of apoptosis in human RC-58T/h/SA#4 cells assessed as AIF level in cytosol at 20 uM after 24 hrs by immunoblotting analysis relative to untreated control. The format is functional. The gist of the method:
(§4)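 Cells grown in DMEM/10% FBS at 37 °C, 5% CO2, then treated 24 h with compound (20 μM) with or without TRAIL (100 ng/mL). Whole lysates were used for Bax and Bcl-2. Cytosolic and mitochondrial fractions were prepared with a mitochondria isolation kit for AIF and cytochrome c. Blotting used 10 μg protein/lane, 12% SDS-PAGE, nitrocellulose, overnight primary antibody at 4 °C and ECL detection.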

The species named for data set [9] is Homo sapiens. The data set can be described thus: Induction of apoptosis in human RC-58T/h/SA#4 cells assessed as DR5 expression after 24 hrs by immunoblotting analysis relative to untreated control. The format is functional, cell-based.
The nature of data set [10]: Induction of apoptosis in human RC-58T/h/SA#4 cells assessed as DR4 expression at 2.5 uM after 24 hrs by immunoblotting analysis relative to untreated control. The format is functional.
The species named for data set [11] is Homo sapiens. The data set can be described thus: Induction of apoptosis in human RC-58T/h/SA#4 cells assessed as DR5 expression at 20 uM by immunoblotting analysis relative to untreated control. Type of data set: functional, cell-based. The settings on record: TDE = time-dependent effect.
Data set [12] is described as follows: Sensitization of TRAIL-induced apoptosis in human RC-58T/h/SA#4 cells assessed as procaspase-9 activation at 20 uM after 24 hrs by immunoblotting analysis in presence of Dr5 Fc chimera relative to untreated control. The format is functional. The method in brief:
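Cells pretreated 2 h with 100 ng/mL DR5 Fc chimera, then given 20 μM compound and/or 100 ng/mL TRAIL for 24 h. Total lysates immunoblotted (12% SDS-PAGE, nitrocellulose) for caspase-3, -8, -9 and PARP cleavage, with HRP secondary and ECL detection.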

The nature of data set [13]: Induction of apoptosis in human RC-58T/h/SA#4 cells assessed as cytochrome C level in cytosol at 20 uM after 24 hrs by immunoblotting analysis relative to untreated control. Type of data set: functional. The method in brief: as §4
Data set [14] in a line: Induction of apoptosis in human RC-58T/h/SA#4 cells assessed as DR5 expression at 40 uM after 24 hrs by immunoblotting analysis relative to untreated control. The format is functional.
Data set [15] in a line: Induction of apoptosis in human RC-58T/h/SA#4 cells assessed as p53 expression at 20 uM after 6 hrs by immunoblotting analysis relative to untreated control. The format is functional. The gist of the method: as §1
Data set [16] can be described thus: Sensitization of TRAIL-induced cytotoxicity against human RWPE1 cells assessed as cell viability at 20 uM after 24 hrs by SRB assay. Type of data set: cell-based. The settings on record: rwpe-1, 24 h. The method in brief: (§5)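 Cells seeded at 5 × 10^4 cells/mL, grown in DMEM with 10% FBS, and given the compound with or without 100 ng/mL TRAIL for 24 h at 37 °C, 5% CO2. RWPE-1 tested at 20 μM. Cells fixed in 12% TCA for 1 h at 4 °C, stained 1 h with 0.4% SRB, washed in 1% acetic acid, dye dissolved in 10 mM Tris and absorbance read. Three experiments, means ± SD.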
(Sulforhodamine B stains cellular protein and so reports cell mass.)

For data set [17], the species on record is Homo sapiens. The data set can be described thus: Induction of apoptosis in human RC-58T/h/SA#4 cells assessed as CHOP expression at 2.5 to 40 uM by immunoblotting analysis relative to untreated control. The format is functional, cell-based. The settings on record: TDE = time-dependent effect. The method in brief:
as §1

Data set [18] can be described thus: Induction of apoptosis in human RC-58T/h/SA#4 cells assessed as DR5 expression at 2.5 uM after 24 hrs by immunoblotting analysis relative to untreated control. The format is functional.
The nature of data set [19]: Induction of apoptosis in human RC-58T/h/SA#4 cells assessed as CHOP expression at 20 uM after 12 hrs by immunoblotting analysis relative to untreated control. Type of data set: functional. The method in brief:
as §1

The species named for data set [20] is Homo sapiens. The data set can be described thus: Sensitization of TRAIL-induced cytotoxicity against human RC-58T/h/SA#4 cells assessed as cell viability at 5 to 20 uM after 24 hrs by SRB assay. Type of data set: functional, cell-based. The gist of the method: as §5
The nature of data set [21]: Sensitization of TRAIL-induced apoptosis in human RC-58T/h/SA#4 cells assessed as AIF level in cytosol at 20 uM after 24 hrs by immunoblotting analysis relative to untreated control. Type of data set: functional. The method in brief: as §2
Data set [22] can be described thus: Induction of apoptosis in human RC-58T/h/SA#4 cells assessed as DR4 expression at 20 uM after 12 hrs by immunoblotting analysis relative to untreated control. The format is functional.
Data set [23] is described as follows: Sensitization of TRAIL-induced apoptosis in human RC-58T/h/SA#4 cells assessed as procaspase-9 activation at 20 uM after 24 hrs by immunoblotting analysis relative to untreated control. Type of data set: functional. The gist of the method:
as §3

Data set [24] can be described thus: Induction of apoptosis in human RC-58T/h/SA#4 cells assessed as CHOP expression at 20 uM after 6 hrs by immunoblotting analysis relative to untreated control. Type of data set: functional. The method in brief:
as §1

The structures appear in SMILES notation. Activity calls are given as the source filed them. The rule behind the calls is not given here.

With `CC(C)/C=C/C(=O)c1ccoc1`, the Ratio in data set [1] is 2.3; in data set [2] it was 1.2; in [3], 1.2; in [4] it was 1.2; in data set [5], 1; in data set [6], 2. Besides, the Ratio in data set [8] is 1.1; in [10], 1.1; in [12], 1.1; in [13] it was 0.9; in data set [14], 1.3; in data set [15], 1.1. Moreover, the Ratio is reported as 1 in [18]; 1.6 in data set [19]; 1.2 in data set [21]; 1 in data set [22]; 0.5 in data set [23]; 1 in data set [24]. In addition, the Activity in data set [7] was 18%; in [9], “Dose-dependent effect”; in [11], “tde”; in data set [16] it was “Toxic”; in data set [17] it was “tde”. The outcome in data set [20] was Active.

These data come from ChEMBL document CHEMBL3351274, “Sensitization of tumor necrosis factor-related apoptosis-inducing ligand (TRAIL)-resistant primary prostate cancer cells by isoegomaketone from Perilla frutescens” (J Nat Prod, 2014).
